pEC50, pIC50: −log10 of the molar value.
Assays:
CEM-SS [1] = experiment: Concentration required to protect CEM-SS cells from HIV-1 mediated uM; type: functional, cell-based, Homo sapiens
How it was run: (§1)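 CEM-SS cells were infected with HIV-1 RF at MOI about 0.12 TCID50/cell for 4 h at 37 °C, then the virus supernatant was removed. Cells at 10^4/well were exposed to compound diluted from DMSO (maximum 100 µM) in triplicate wells. After 6 days at 37 °C, 5% CO2, viability was read with XTT. EC50 = concentration giving 50% protection from viral cytopathicity relative to infected controls.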

CEM-SS [2] = experiment: Antiviral activity against HIV-1 determined by concentration which resulted in cytotoxicity of 50% of CEM-SS cell population relative to drug-free controls; type: functional, cell-based; details: Homo sapiens
How it was run: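 Cytotoxicity in uninfected CEM-SS cells (RPMI 1640, 10% heat-inactivated FCS, 25 mM HEPES, antibiotics; 37 °C, 5% CO2). Compounds dissolved in DMSO, diluted in medium, top concentration 100 µM, duplicate wells per concentration. 10^4 cells/well, 6-day incubation, viability by XTT dye. IC50 = concentration reducing cell growth by 50% of uninfected controls.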

CEM-SS [3] = experiment: Concentration required to protect CEM-SS cells from HIV-1 mediated cytopathicity by 50% relative to drug-free controls was determined; type: functional, cell-based, Homo sapiens; how it was run: as §1
[4] = target: Human immunodeficiency virus type 1 reverse transcriptase (Human immunodeficiency virus 1, UniProt Q72547); experiment: Inhibition of HIV-1 reverse transcriptase using a poly(rC):oligo(dG)12-18 template primer
How it was run: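 HIV-1 reverse transcriptase inhibition was measured with a poly(rC):oligo(dG)12-18 template:primer system.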

[5] = Therapeutic Index (IC50/EC50)
How it was run: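 Ratio of cytotoxic IC50 in uninfected CEM-SS cells to antiviral EC50 in HIV-1 RF-infected CEM-SS cells, both from 6-day XTT viability readings. Not determined when no EC50 was available.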

Which EC50 (CEM-SS [1]) does the source give for `CCCc1cc(=O)oc2c(C(=O)C(C)C(C)(C)O)c(O)c3c(c12)OC(C)(C)C=C3` (racemic) here?
Its EC50 is “Not Active”.

With `CCCc1cc(=O)oc2c3c(c4c(c12)OC(C)(C)C=C4)O[C@H](C)[C@H](C)[C@@H]3O` (racemic) [CALANOLIDE C] as the molecule, how does the pIC50 (CEM-SS [2]) read?
Its pIC50 is 4.74.

What about the EC50 (CEM-SS [1]) of the same molecule?
Its EC50 is “Not Active”.

What does the source list for `CCCc1cc(=O)oc2c3c(c4c(c12)OC(C)(C)C=C4)O[C@H](C(C)C)[C@@H](C)[C@H]3O` (racemic)?
pIC50 (CEM-SS [2]): 5.19; EC50 (CEM-SS [1]): Not Active

With `CCCc1cc(=O)oc2c3c(c4c(c12)OC(C)(C)C=C4)OC[C@H](C)[C@@H]3O` (racemic) as the molecule, how does the pIC50 (CEM-SS [2]) read?
The pIC50 was 4.66.

And the pEC50 (CEM-SS [3]; Homo sapiens, CEM-SS)?
The pEC50 was 5.14.

What about the pEC50 [4] of the same molecule?
The pEC50 was 4.30.

And the TI [5]?
Its TI is 3.1 Ratio.

With `CCCc1cc(=O)oc2c3c(c4c(c12)OC(C)(C)C=C4)OC[C@H](C)[C@H]3O` (racemic) as the molecule, how does the pIC50 (CEM-SS [2]) read?
The pIC50 was 4.66.

And the EC50 (CEM-SS [1])?
The EC50 was “Not Active”.

With `CCCc1cc(=O)oc2c3c(c4c(c12)OC(C)(C)C=C4)O[C@H](C)[C@@H](C)[C@@H]3O` [CALANOLIDE A] as the molecule, how does the pIC50 (CEM-SS [2]) read?
The pIC50 was 4.64.

And the pEC50 (CEM-SS [3]; Homo sapiens, CEM-SS)?
Its pEC50 is 6.57.

What about the pEC50 [4] of the same molecule?
The pEC50 was 6.49.

And the TI [5]?
The TI was 85 Ratio.

What does the source list for `CCCc1cc(=O)oc2c3c(c4c(c12)OC(C)(C)C=C4)O[C@H](C)C(C)(C)[C@@H]3O`?
pIC50 (CEM-SS [2]): 4.70; EC50 (CEM-SS [1]): Not Active

With `CCCc1cc(=O)oc2c3c(c4c(c12)OC(C)(C)C=C4)OC(C)(C)[C@H](C)C3=O` (racemic) as the molecule, how does the pIC50 (CEM-SS [2]) read?
The pIC50 was 5.62.

What about the EC50 (CEM-SS [1]) of the same molecule?
The EC50 was “Not Active”.

With `CCCc1cc(=O)oc2c1c1c(c3oc(C)c(C)c(=O)c32)C=CC(C)(C)O1` as the molecule, how does the pIC50 (CEM-SS [2]) read?
The pIC50 was less than 4.00.

What about the EC50 (CEM-SS [1]) of the same molecule?
The EC50 was “Not Active”.

With `CCCc1cc(=O)oc2c3c(c4c(c12)OC(C)(C)C=C4)O[C@H](C)[C@H](C)C3=O` (racemic) as the molecule, how does the pIC50 (CEM-SS [2]) read?
The pIC50 was 4.92.

And the pEC50 (CEM-SS [3]; Homo sapiens, CEM-SS)?
The pEC50 was 5.55.

What about the pEC50 [4] of the same molecule?
The pEC50 was less than 4.00.

And the TI [5]?
The TI was 4.3 Ratio.

With `CCCc1cc(=O)oc2c3c(c4c(c12)OC(C)(C)C=C4)O[C@H](C)[C@@H](C)[C@@H]3O` (racemic) [CALANOLIDE A] as the molecule, how does the pEC50 (CEM-SS [3]; cem-ss) read?
The pEC50 was 6.31.

And the pEC50 [4]?
Its pEC50 is 6.01.

And the TI [5]?
Its TI is 47 Ratio.

Which results are given for `CCCc1cc(=O)oc2c3c(c4c(c12)OC(C)(C)C=C4)O[C@H](CC)[C@@H](C)[C@@H]3O` (racemic)?
pIC50 (CEM-SS [2]): 4.74; pEC50 (CEM-SS [3]; Homo sapiens, CEM-SS): 5.70; pEC50 [4]: 5.49; TI [5]: 9 Ratio

With `CCCc1cc(=O)oc2c3c(c4c(c12)OC(C)(C)C=C4)O[C@H](CC)[C@H](C)[C@H]3O` (racemic) as the molecule, how does the pIC50 (CEM-SS [2]) read?
Its pIC50 is 4.68.

What about the EC50 (CEM-SS [1]) of the same molecule?
The EC50 was “Not Active”.

With `CCCc1cc(=O)oc2c(C(=O)[C@H](C)[C@H](C)O)c(O)c3c(c12)OC(C)(C)C=C3` (racemic) as the molecule, how does the pIC50 (CEM-SS [2]) read?
Its pIC50 is 4.62.

What about the pEC50 (CEM-SS [3]; Homo sapiens, CEM-SS) of the same molecule?
Its pEC50 is 5.21.

And the TI [5]?
The TI was 3.9 Ratio.

With `CCCc1cc(=O)oc2c3c(c4c(c12)OC(C)(C)C=C4)O[C@H](CC)[C@H](C)[C@@H]3O` (racemic) as the molecule, how does the pIC50 (CEM-SS [2]) read?
Its pIC50 is 4.92.

And the EC50 (CEM-SS [1])?
The EC50 was “Not Active”.

With `CCCc1cc(=O)oc2c3c(c4c(c12)OC(C)(C)C=C4)O[C@H](C(C)C)[C@H](C)[C@@H]3O` (racemic) as the molecule, how does the pIC50 (CEM-SS [2]) read?
Its pIC50 is 5.16.

And the EC50 (CEM-SS [1])?
The EC50 was “Not Active”.

Which results are given for `CCCc1cc(=O)oc2c3c(c4c(c12)OC(C)(C)C=C4)OC[C@H](C)C31OCOCO1` (racemic)?
pIC50 (CEM-SS [2]): 5.20; EC50 (CEM-SS [1]): Not Active

Which results are given for `CCCc1cc(=O)oc2c3c(c4c(c12)OC(C)(C)C=C4)OC(C)(C)[C@H](C)[C@H]3O` (racemic)?
pIC50 (CEM-SS [2]): 4.68; pEC50 (CEM-SS [3]; Homo sapiens, CEM-SS): 5.24; pEC50 [4]: 5.30; TI [5]: 3.7 Ratio

Which EC50 (CEM-SS [1]) does the source give for `CCCc1cc(=O)oc2c3c(c4c(c12)OC(C)(C)C=C4)OC[C@H](C)C3=O` (racemic) here?
Its EC50 is “Not Active”.

With `CCCc1cc(=O)oc2c(C(=O)C(C)(C)C(C)O)c(O)c3c(c12)OC(C)(C)C=C3` (racemic) as the molecule, how does the pIC50 (CEM-SS [2]) read?
The pIC50 was 4.43.

And the EC50 (CEM-SS [1])?
The EC50 was “Not Active”.

With `CCCc1cc(=O)oc2c(C(=O)[C@@H](C)[C@H](C)O)c(O)c3c(c12)OC(C)(C)C=C3` (racemic) as the molecule, how does the pIC50 (CEM-SS [2]) read?
Its pIC50 is 4.66.

And the pEC50 (CEM-SS [3]; Homo sapiens, CEM-SS)?
Its pEC50 is 5.64.

What about the TI [5] of the same molecule?
The TI was 9.6 Ratio.

What does the source list for `CCCc1cc(=O)oc2c3c(c4c(c12)OC(C)(C)C=C4)OC(C)(C)[C@H](C)[C@@H]3O` (racemic)?
pIC50 (CEM-SS [2]): 4.68; pEC50 (CEM-SS [3]; Homo sapiens, CEM-SS): < 4.00

With `CCCc1cc(=O)oc2c3c(c4c(c12)OC(C)(C)C=C4)O[C@H](C)C(C)(C)C3=O` as the molecule, how does the pIC50 (CEM-SS [2]) read?
The pIC50 was 4.72.

What about the pEC50 (CEM-SS [3]; Homo sapiens, CEM-SS) of the same molecule?
Its pEC50 is less than 4.00.

With `CCCc1cc(=O)oc2c3c(c4c(c12)OC(C)(C)C=C4)O[C@H](C(C)C)[C@@H](C)C3=O` (racemic) as the molecule, how does the pIC50 (CEM-SS [2]) read?
Its pIC50 is 4.68.

What about the EC50 (CEM-SS [1]) of the same molecule?
Its EC50 is “Not Active”.

With `CCCc1cc(=O)oc2c3c(c4c(c12)OC(C)(C)C=C4)O[C@H](C(C)C)[C@@H](C)[C@@H]3O` (racemic) as the molecule, how does the pIC50 (CEM-SS [2]) read?
The pIC50 was 5.19.

What about the EC50 (CEM-SS [1]) of the same molecule?
The EC50 was “Not Active”.

With `CCCc1cc(=O)oc2c3c(c4c(c12)OC(C)(C)C=C4)O[C@H](C)[C@@H](C)C3=O` (racemic) as the molecule, how does the pIC50 (CEM-SS [2]) read?
Its pIC50 is 4.72.

What about the pEC50 (CEM-SS [3]; Homo sapiens, CEM-SS) of the same molecule?
The pEC50 was 5.92.

What about the pEC50 [4] of the same molecule?
Its pEC50 is 4.40.

What about the TI [5] of the same molecule?
The TI was 16 Ratio.

With `CCCc1cc(=O)oc2c3c(c4c(c12)OC(C)(C)C=C4)OC(C)(C)CC3O` (racemic) as the molecule, how does the pIC50 (CEM-SS [2]) read?
Its pIC50 is 4.96.

And the EC50 (CEM-SS [1])?
The EC50 was “Not Active”.

With `CCCc1cc(=O)oc2c(C(=O)CC)c(OCC)c3c(c12)OC(C)(C)C=C3` as the molecule, how does the pIC50 (CEM-SS [2]) read?
Its pIC50 is 5.18.

What about the EC50 (CEM-SS [1]) of the same molecule?
Its EC50 is “Not Active”.

With `CCCc1cc(=O)oc2c3c(c4c(c12)OC(C)(C)C=C4)O[C@H](C)C(C)(C)[C@H]3O` (racemic) as the molecule, how does the pIC50 (CEM-SS [2]) read?
Its pIC50 is 4.82.

And the pEC50 (CEM-SS [3]; Homo sapiens, CEM-SS)?
Its pEC50 is 5.62.

And the pEC50 [4]?
The pEC50 was 4.49.

And the TI [5]?
Its TI is 6.2 Ratio.

With `CCCc1cc(=O)oc2c3c(c4c(c12)OC(C)(C)C=C4)O[C@H](C)[C@H](C)[C@H]3O` (racemic) as the molecule, how does the pIC50 (CEM-SS [2]) read?
Its pIC50 is 4.70.

What about the pEC50 (CEM-SS [3]; Homo sapiens, CEM-SS) of the same molecule?
Its pEC50 is less than 4.00.

With `CCCc1cc(=O)oc2c3c(c4c(c12)OC(C)(C)C=C4)O[C@H](CC)[C@@H](C)C3=O` (racemic) as the molecule, how does the pIC50 (CEM-SS [2]) read?
Its pIC50 is 4.74.

What about the pEC50 (CEM-SS [3]; Homo sapiens, CEM-SS) of the same molecule?
Its pEC50 is less than 4.00.

Which results are given for `CCCc1cc(=O)oc2c3c(c4c(c12)OC(C)(C)C=C4)O[C@H](CC)[C@@H](C)[C@H]3O` (racemic)?
pIC50 (CEM-SS [2]): 4.85; pEC50 (CEM-SS [3]; Homo sapiens, CEM-SS): 5.77; pEC50 [4]: 5.70; TI [5]: 8.2 Ratio

What does the source list for `CCCc1cc(=O)oc2c(C(O)CC)c(OCC)c3c(c12)OC(C)(C)C=C3` (racemic)?
pIC50 (CEM-SS [2]): 4.80; EC50 (CEM-SS [1]): Not Active

Source: ChEMBL document CHEMBL1130339, “Structural analogues of the calanolide anti-HIV agents. Modification of the trans-10,11-dimethyldihydropyran-12-ol ring (ring C)” (J Med Chem, 1997)
